Laboratory results: ChEMBL document CHEMBL2040727, “Substituted thiazoles VI. Synthesis and antitumor activity of new 2-acetamido- and 2 or 3-propanamido-thiazole analogs” (2012)

Tested on: HCT-15
Assay: Growth inhibition of human HCT15 cells at 10 uM after 48 hrs by coulter counter analysis
Format: functional
Conditions: HCT-15, 48 h, read-out: GI
Procedure, shortened: (§1)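 Single-dose NCI 60-line panel screen of test compounds. Cells grown in RPMI 1640 with 10% FBS. Compounds dissolved in DMSO, then diluted in phosphate buffer saline (final DMSO below 1%). Wells run in duplicate at 6 × 10⁴ cells/ml. Controls held PBS and DMSO at matching dilutions. Incubation 48 h at 37 °C under humidified 5% CO2. Cells diluted tenfold in saline and counted by Coulter counter. Percent growth inhibition taken from mean-graph of treated-cell growth.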

SMILES	inhibition of growth at 10 µM [%]
O=C(CCCl)Nc1nc(-c2ccccc2)cs1	73

Tested on: BT-549
Assay: Growth inhibition of human BT549 cells at 10 uM after 48 hrs by coulter counter analysis
Format: functional
Conditions: BT-549, 48 h, read-out: GI
Procedure, shortened: as §1

SMILES	inhibition of growth at 10 µM [%]
O=C(CCCl)Nc1nc(-c2ccccc2)cs1	74.5

Tested on: RPMI-8226
Assay: Growth inhibition of human RPMI8226 cells at 10 uM after 48 hrs by coulter counter analysis
Format: functional
Conditions: RPMI-8226, 48 h, read-out: GI
Procedure, shortened: as §1

SMILES	inhibition of growth at 10 µM [%]
O=C(CCCl)Nc1nc(-c2ccccc2)cs1	93.1

Tested on: SR
Assay: Growth inhibition of human SR cells at 10 uM after 48 hrs by coulter counter analysis
Format: functional
Conditions: read-out: GI
Procedure, shortened: (§2)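 Single-dose screen in the NCI 60 cell line panel. Cells grown in RPMI 1640 with 10% FBS. Compounds dissolved in DMSO and diluted in phosphate buffered saline, final DMSO under 1%. Duplicate wells seeded from culture at 6 × 10⁴ cells/ml. Incubated 48 h at 37 °C, humidified, 5% CO2. Cells diluted tenfold in saline and Coulter-counted. Percent growth inhibition computed against PBS/DMSO controls.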

SMILES	inhibition of growth at 10 µM [%]
O=C(CCCl)Nc1nc(-c2ccccc2)cs1	65.4

Tested on: T47D
Assay: Growth inhibition of human T47D cells at 10 uM after 48 hrs by coulter counter analysis
Format: functional
Conditions: read-out: GI
Procedure, shortened: as §2

SMILES	inhibition of growth at 10 µM [%]
O=C(CCCl)Nc1nc(-c2ccccc2)cs1	55.2

Tested on: MDA-MB-231
Assay: Growth inhibition of human MDA-MB-231 cells at 10 uM after 48 hrs by coulter counter analysis
Format: functional
Conditions: MDA-MB-231, 48 h, read-out: GI
Procedure, shortened: as §1

SMILES	inhibition of growth at 10 µM [%]
O=C(CCCl)Nc1nc(-c2ccccc2)cs1	53.5

Tested on: UACC-62
Assay: Growth inhibition of human UACC62 cells at 10 uM after 48 hrs by coulter counter analysis
Format: functional
Conditions: UACC-62, 48 h, read-out: GI
Procedure, shortened: as §2

SMILES	inhibition of growth at 10 µM [%]
O=C(CCCl)Nc1nc(-c2ccccc2)cs1	39

Tested on: SF-539
Assay: Growth inhibition of human SF539 cells at 10 uM after 48 hrs by coulter counter analysis
Format: functional
Conditions: SF-539, 48 h, read-out: GI
Procedure, shortened: as §1

SMILES	inhibition of growth at 10 µM [%]
O=C(CCCl)Nc1nc(-c2ccccc2)cs1	81.5

Tested on: OVCAR-5
Assay: Growth inhibition of human OVCAR5 cells at 10 uM after 48 hrs by coulter counter analysis
Format: functional
Conditions: OVCAR-5, 48 h, read-out: GI
Procedure, shortened: as §1

SMILES	inhibition of growth at 10 µM [%]
O=C(CCCl)Nc1nc(-c2ccccc2)cs1	35.7

Tested on: SK-MEL-2
Assay: Growth inhibition of human SK-MEL-2 cells at 10 uM after 48 hrs by coulter counter analysis
Format: functional
Conditions: SK-MEL-2, 48 h, read-out: GI
Procedure, shortened: as §1

SMILES	inhibition of growth at 10 µM [%]
O=C(CCCl)Nc1nc(-c2ccccc2)cs1	71.2

Tested on: SF-295
Assay: Growth inhibition of human SF295 cells at 10 uM after 48 hrs by coulter counter analysis
Format: functional
Conditions: SF-295, 48 h, read-out: GI
Procedure, shortened: as §1

SMILES	inhibition of growth at 10 µM [%]
O=C(CCCl)Nc1nc(-c2ccccc2)cs1	46.3

Tested on: NCI-H322M
Assay: Growth inhibition of human NCI-H322M cells at 10 uM after 48 hrs by coulter counter analysis
Format: functional
Conditions: read-out: GI
Procedure, shortened: as §1

SMILES	inhibition of growth at 10 µM [%]
O=C(CCCl)Nc1nc(-c2ccccc2)cs1	29.2

Tested on: not listed separately
Assay: Growth inhibition of human NCI-ADR-RES cells at 10 uM after 48 hrs by coulter counter analysis
Format: functional
Conditions: read-out: GI
Procedure, shortened: as §1

SMILES	inhibition of growth at 10 µM [%]
O=C(CCCl)Nc1nc(-c2ccccc2)cs1	59.6

Tested on: HCC 2998
Assay: Growth inhibition of human HCC2998 cells at 10 uM after 48 hrs by coulter counter analysis
Format: functional
Conditions: HCC 2998, 48 h, read-out: GI
Procedure, shortened: as §1

SMILES	inhibition of growth at 10 µM [%]
O=C(CCCl)Nc1nc(-c2ccccc2)cs1	15.8

Tested on: ACHN
Assay: Growth inhibition of human ACHN cells at 10 uM after 48 hrs by coulter counter analysis
Format: functional
Conditions: read-out: GI
Procedure, shortened: as §1

SMILES	inhibition of growth at 10 µM [%]
O=C(CCCl)Nc1nc(-c2ccccc2)cs1	50.7

Tested on: KM12
Assay: Growth inhibition of human KM12 cells at 10 uM after 48 hrs by coulter counter analysis
Format: functional
Conditions: KM12, 48 h, read-out: GI
Procedure, shortened: as §1

SMILES	inhibition of growth at 10 µM [%]
O=C(CCCl)Nc1nc(-c2ccccc2)cs1	52.6

Tested on: MDA-MB-435
Assay: Growth inhibition of human MDA-MB-435 cells at 10 uM after 48 hrs by coulter counter analysis
Format: functional
Conditions: MDA-MB-435, 48 h, read-out: GI
Procedure, shortened: as §1

SMILES	inhibition of growth at 10 µM [%]
O=C(CCCl)Nc1nc(-c2ccccc2)cs1	68.2

Tested on: OVCAR-4
Assay: Growth inhibition of human OVCAR4 cells at 10 uM after 48 hrs by coulter counter analysis
Format: functional
Conditions: OVCAR-4, 48 h, read-out: GI
Procedure, shortened: as §1

SMILES	inhibition of growth at 10 µM [%]
O=C(CCCl)Nc1nc(-c2ccccc2)cs1	24.8

Tested on: OVCAR-3
Assay: Growth inhibition of human OVCAR3 cells at 10 uM after 48 hrs by coulter counter analysis
Format: functional
Conditions: OVCAR-3, 48 h, read-out: GI
Procedure, shortened: as §1

SMILES	inhibition of growth at 10 µM [%]
O=C(CCCl)Nc1nc(-c2ccccc2)cs1	98

Tested on: SW-620
Assay: Growth inhibition of human SW620 cells at 10 uM after 48 hrs by coulter counter analysis
Format: functional
Conditions: SW-620, 48 h, read-out: GI
Procedure, shortened: as §2

SMILES	inhibition of growth at 10 µM [%]
O=C(CCCl)Nc1nc(-c2ccccc2)cs1	70.7

Tested on: NCI-H226
Assay: Growth inhibition of human NCI-H226 cells at 10 uM after 48 hrs by coulter counter analysis
Format: functional
Conditions: NCI-H226, 48 h, read-out: GI
Procedure, shortened: as §1

SMILES	inhibition of growth at 10 µM [%]
O=C(CCCl)Nc1nc(-c2ccccc2)cs1	29.3

Tested on: IGROV-1
Assay: Growth inhibition of human IGROV1 cells at 10 uM after 48 hrs by coulter counter analysis
Format: functional
Conditions: IGROV-1, 48 h, read-out: GI
Procedure, shortened: as §1

SMILES	inhibition of growth at 10 µM [%]
O=C(CCCl)Nc1nc(-c2ccccc2)cs1	50

Tested on: SN12C
Assay: Growth inhibition of human SN12C cells at 10 uM after 48 hrs by coulter counter analysis
Format: functional
Conditions: read-out: GI
Procedure, shortened: as §1

SMILES	inhibition of growth at 10 µM [%]
O=C(CCCl)Nc1nc(-c2ccccc2)cs1	57.2

Tested on: SF-268
Assay: Growth inhibition of human SF268 cells at 10 uM after 48 hrs by coulter counter analysis
Format: functional
Conditions: SF-268, 48 h, read-out: GI
Procedure, shortened: as §1

SMILES	inhibition of growth at 10 µM [%]
O=C(CCCl)Nc1nc(-c2ccccc2)cs1	63

Tested on: OVCAR-8
Assay: Growth inhibition of human OVCAR8 cells at 10 uM after 48 hrs by coulter counter analysis
Format: functional
Conditions: OVCAR-8, 48 h, read-out: GI
Procedure, shortened: as §1

SMILES	inhibition of growth at 10 µM [%]
O=C(CCCl)Nc1nc(-c2ccccc2)cs1	56.1

Tested on: LOX IMVI
Assay: Growth inhibition of human LOXIMVI cells at 10 uM after 48 hrs by coulter counter analysis
Format: functional
Conditions: read-out: GI
Procedure, shortened: as §1

SMILES	inhibition of growth at 10 µM [%]
O=C(CCCl)Nc1nc(-c2ccccc2)cs1	47.8

Tested on: Malme-3M
Assay: Growth inhibition of human MALME-3M cells at 10 uM after 48 hrs by coulter counter analysis
Format: functional
Conditions: read-out: GI
Procedure, shortened: as §1

SMILES	inhibition of growth at 10 µM [%]
O=C(CCCl)Nc1nc(-c2ccccc2)cs1	68.2

Tested on: MCF7
Assay: Growth inhibition of human MCF7 cells at 10 uM after 48 hrs by coulter counter analysis
Format: functional
Conditions: MCF7, 48 h, read-out: GI
Procedure, shortened: as §1

SMILES	inhibition of growth at 10 µM [%]
O=C(CCCl)Nc1nc(-c2ccccc2)cs1	75.9

Tested on: M14
Assay: Growth inhibition of human M14 cells at 10 uM after 48 hrs by coulter counter analysis
Format: functional
Conditions: M14, 48 h, read-out: GI
Procedure, shortened: as §1

SMILES	inhibition of growth at 10 µM [%]
O=C(CCCl)Nc1nc(-c2ccccc2)cs1	52.7

Tested on: UO-31
Assay: Growth inhibition of human UO31 cells at 10 uM after 48 hrs by coulter counter analysis
Format: functional
Conditions: UO-31, 48 h, read-out: GI
Procedure, shortened: as §2

SMILES	inhibition of growth at 10 µM [%]
O=C(CCCl)Nc1nc(-c2ccccc2)cs1	83.2

Tested on: SK-MEL-5
Assay: Growth inhibition of human SK-MEL-5 cells at 10 uM after 48 hrs by coulter counter analysis
Format: functional
Conditions: SK-MEL-5, 48 h, read-out: GI
Procedure, shortened: as §1

SMILES	inhibition of growth at 10 µM [%]
O=C(CCCl)Nc1nc(-c2ccccc2)cs1	48.9

Tested on: not listed separately
Assay: Growth inhibition of human Hs 578T cells at 10 uM after 48 hrs by coulter counter analysis
Format: functional
Conditions: read-out: GI
Procedure, shortened: as §1

SMILES	inhibition of growth at 10 µM [%]
O=C(CCCl)Nc1nc(-c2ccccc2)cs1	< 10

Tested on: COLO 205
Assay: Growth inhibition of human COLO205 cells at 10 uM after 48 hrs by coulter counter analysis
Format: functional
Conditions: COLO 205, 48 h, read-out: GI
Procedure, shortened: as §1

SMILES	inhibition of growth at 10 µM [%]
O=C(CCCl)Nc1nc(-c2ccccc2)cs1	55.6
